Laboratory results published in ChEMBL document CHEMBL1146273, “Kynurenic acid amides as novel NR2B selective NMDA receptor antagonists” (Bioorg Med Chem Lett, 2007).

Columns and labels:
Rattus norvegicus = species: Rattus norvegicus; assay: Inhibition of human recombinant NR1/NR2A receptor expressed in rat cortical cells assessed as NMDA-evoked increase in intracellular calcium level at 15 uM; type: cell-based
Summary of the method: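 Fluo-4/AM Ca2+ fluorimetry on a plate reader, applied to cells expressing recombinant NR1/NR2A receptors. Inhibition (%) of the NMDA-evoked intracellular Ca2+ increase measured at 15 µM compound.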

[1] = biological target: Glutamate NMDA receptor (Rattus norvegicus) (UniProt P35439+Q00959+Q00960+Q00961+Q62645+Q8VHN2+Q9R1M7); assay: Inhibition of NMDA receptor in rat cortical cells assessed as NMDA-evoked increase in intracellular calcium level at 0.1 uM; type: cell-based
Summary of the method: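 Rat cortical cell culture loaded with Fluo-4/AM. Baseline and NMDA-evoked intracellular Ca2+ changes monitored by fluorimetry on a plate reader. Read-out is inhibition of the NMDA-evoked Ca2+ rise, with percent inhibition taken at 0.1 µM compound. Number of experiments (n) given per compound.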

Mus musculus [2] = assay: Analgesic activity against formalin-induced pain in po dosed mouse; type: ADME, organism-based
Summary of the method: (§1)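 Fasted male NMRI mice (20–25 g) dosed orally with test drug or vehicle (5% Tween 80) 15 min before 20 µl of 1% formalin injected sc into right hindpaw. Licking/biting time read by visual observation at 20–25 min post-formalin (late phase). Percent decrease versus daily vehicle group; Mann–Whitney U-test; ED50 from Boltzmann sigmoidal fit.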

Glutamate NMDA receptor [3] = assay: Inhibition of NMDA receptor in rat cortical cells assessed as NMDA-evoked increase in intracellular calcium level; type: cell-based
Summary of the method: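 Rat cortical cell culture loaded with Fluo-4/AM. Baseline and NMDA-evoked intracellular Ca2+ changes monitored by fluorimetry on a plate reader. Number of experiments (n) given per compound.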

Glutamate NMDA receptor [4] = assay: Displacement of [3H]Ro-256981 from NMDA receptor in rat forebrain membrane; type: cell membranes
Summary of the method: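 Binding assay on rat forebrain membrane using tritiated Ro-25,6981 as radioligand.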

Mus musculus [5] = assay: Analgesic activity against formalin-induced pain in mouse at 20 mg/kg, po; type: ADME, organism-based; set-up: dose 20 mg/kg, route oral; details: in vivo; summary of the method: as §1

C[C@H]([C@@H](O)c1ccc(O)cc1)N1CCC(Cc2ccccc2)CC1
inhibition (Rattus norvegicus): -2.7%

O=C(c1cc(=O)c2ccc(O)cc2[nH]1)N1CCC(Cc2ccccc2)CC1
inhibition [1]: 27.9%
inhibition (Rattus norvegicus): 9.1%

O=C(c1cc(=O)c2cc(O)ccc2[nH]1)N1CCC(Oc2ccccc2)CC1
ED50 (Mus musculus [2]): 8.5 mg/kg
IC50 (Glutamate NMDA receptor [3]): 49.6 nM
inhibition (Rattus norvegicus): 0.7%

O=C(c1cc(=O)c2ccccc2[nH]1)N1CCC(Cc2ccccc2)CC1
inhibition [1]: 4.5%
inhibition (Rattus norvegicus): 1.1%

O=C(c1cc(=O)c2cc3[nH]c(=O)oc3cc2[nH]1)N1CCC(Cc2ccccc2)CC1
ED50 (Mus musculus [2]): > 20 mg/kg
IC50 (Glutamate NMDA receptor [3]): 21.7 nM
inhibition (Rattus norvegicus): -2.1%

O=C(c1nc2ccc(O)cc2[nH]1)N1CCC(Cc2ccccc2)CC1
inhibition (Rattus norvegicus): 21%

Cc1ccc(OC2CCN(C(=O)c3cc(=O)c4cc(O)ccc4[nH]3)CC2)cc1
ED50 (Mus musculus [2]): 8.2 mg/kg
IC50 (Glutamate NMDA receptor [3]): 6.2 nM
Ki (Glutamate NMDA receptor [4]): 4.2 nM
inhibition (Rattus norvegicus): -3.5%

O=C(c1cc(=O)c2cc(O)ccc2[nH]1)N1CCC(Cc2ccccc2)CC1
IC50 (Glutamate NMDA receptor [3]): 9.1 nM
Activity (Mus musculus [5]): Not Active
inhibition (Rattus norvegicus): 8.9%

O=C(c1cc(=O)c2cc(O)ccc2[nH]1)N1CCC(Cc2ccc(Cl)cc2)CC1
IC50 (Glutamate NMDA receptor [3]): 9.1 nM
Activity (Mus musculus [5]): Not Active
inhibition (Rattus norvegicus): -5.1%

O=C(c1nc(=O)c2cc(O)ccc2[nH]1)N1CCC(Cc2ccccc2)CC1
IC50 (Glutamate NMDA receptor [3]): 317 nM
inhibition (Rattus norvegicus): 13.9%

CC(=O)Nc1ccc2[nH]c(C(=O)N3CCC(Cc4ccccc4)CC3)cc(=O)c2c1
inhibition [1]: 2.6%
inhibition (Rattus norvegicus): 12.4%

O=C(c1cc2ccc(O)cc2[nH]1)N1CCC(Cc2ccccc2)CC1
inhibition (Rattus norvegicus): 15.6%

O=C(c1cc(=O)c2cc(O)ccc2[nH]1)N1CCC(Oc2ccc(Cl)cc2)CC1
IC50 (Glutamate NMDA receptor [3]): 7.1 nM
Activity (Mus musculus [5]): Not Active
inhibition (Rattus norvegicus): 5.1%

O=C(c1cc(=O)c2cc(O)ccc2[nH]1)N1CCC(Cc2ccc(F)cc2)CC1
ED50 (Mus musculus [2]): 9.5 mg/kg
IC50 (Glutamate NMDA receptor [3]): 8.7 nM
inhibition (Rattus norvegicus): -0.9%

Cc1ccc(CC2CCN(C(=O)c3cc(=O)c4cc(O)ccc4[nH]3)CC2)cc1
ED50 (Mus musculus [2]): 10.6 mg/kg
IC50 (Glutamate NMDA receptor [3]): 11 nM
inhibition (Rattus norvegicus): -2.4%

O=C(c1cc2cc(O)ccc2[nH]1)N1CCC(Cc2ccccc2)CC1
IC50 (Glutamate NMDA receptor [3]): 25 nM
inhibition (Rattus norvegicus): 17.2%
